# MC4R antagonist: blocks human MC4R cAMP signaling | P32245 | MC4R-expressing cells, MTII-stimulated cAMP, LANCE TR-FRET | inhibition, % at 6.5 µM | 0.48% of 360,000 active | AID 540295;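 active = inhibition above its plate's cutoff, the mean of tested wells on that plate plus 3 SD, cut at about 29% in these data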;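 note: 0% = Melanotan II alone and 100% = Melanotan II plus saturating MCL0020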
#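 Assay system: U2OS cells stably expressing human melanocortin 4 receptor (MC4R) / Dosing: 6.5 µM / Timing: compound 30 min, challenge 1 h, detection 1 h / Measured by: Eu-cAMP/anti-cAMP TR-FRET, emission 671 nm / Replicates: singlicate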
# MPTP inh: inhibitors of mitochondrial permeability transition pore | isolated mouse mitochondria, Ca2+ swelling absorbance, 30 min | inhibition, % at 10 µM | 1.4% of 360,000 active;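 active = inhibition of 50% or more, scaled per plate between neutral and stimulator controls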;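 note: 0% = DMSO wells given calcium and 100% = 1 mM EGTA wells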
# SMARCA2 act: activators of SMARCA2 function; AID 652017; 1% of 370,000 active; activation, % at 9.1 µM; MG213 cells, MMTV-luciferase reporter, dexamethasone, overnight; in the data active = activation above about 7.8%;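 note: 0% = vehicle wells and 100% = reference activator wells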
# MC4R barr agon: activates human MC4R beta-arrestin recruitment. U2OS MC4R beta-arrestin complementation, luminescence; percent of melanotan II response, DMSO zero. activation, % at 8.9 µM. 0.98% of 360,000 active. AID 540308;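 active = activation above a per-plate cutoff, the mean activation of sample wells on that plate plus 3 SD, cut at about 8% in these data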
# ATG4B inhibitor: inhibitors of human ATG4B cysteine protease. Q9Y4P1. ATG4B cleavage of LC3-PLA2, NBD-HPC fluorescence, 1 h. inhibition, % at 8.33 µM. 0.51% of 340,000 active. AID 504462; in the data active = inhibition above about 40%
# MC4R barr ag: human MC4R beta-arrestin agonism confirmation; 31% of 2,400 active; U2OS MC4R beta-arrestin recruitment, luminescence; scaled DMSO 0%, Melanotan II 100%; shares compounds with MC4R barr agon; activation, % at 8.9 µM;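 active = mean activation across replicates above the hit cutoff set in the earlier primary screen, cut at about 8% in these data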
# MOR-DOR barr ag: counter-screen for MC4R agonists: agonists of mu-delta opioid heterodimer. shares compounds with MC4R barr agon. U2OS PathHunter beta-arrestin, beta-gal luminescence; percent of deltorphin B response, DMSO zero. activation, % at 9.2 µM. 5.8% of 2,400 active;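 active = mean activation across replicates exceeds the hit threshold derived in the earlier primary screen, cut at about 18% in these data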;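 note: 100% = deltorphin B at 0.9 µM final and 0% = DMSO alone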
# Target sequence (P35372 whole entry, looked up): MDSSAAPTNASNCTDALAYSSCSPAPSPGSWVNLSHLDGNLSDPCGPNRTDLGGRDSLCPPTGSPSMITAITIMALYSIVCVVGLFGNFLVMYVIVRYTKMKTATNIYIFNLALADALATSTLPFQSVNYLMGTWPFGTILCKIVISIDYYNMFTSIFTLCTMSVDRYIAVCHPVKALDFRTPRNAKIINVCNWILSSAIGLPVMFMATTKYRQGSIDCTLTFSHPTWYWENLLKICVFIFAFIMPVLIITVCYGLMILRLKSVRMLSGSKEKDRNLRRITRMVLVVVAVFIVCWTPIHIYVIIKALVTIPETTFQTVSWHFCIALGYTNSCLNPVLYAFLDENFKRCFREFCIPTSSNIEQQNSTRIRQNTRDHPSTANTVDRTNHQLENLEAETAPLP
# Target sequence (P41143 whole entry, looked up): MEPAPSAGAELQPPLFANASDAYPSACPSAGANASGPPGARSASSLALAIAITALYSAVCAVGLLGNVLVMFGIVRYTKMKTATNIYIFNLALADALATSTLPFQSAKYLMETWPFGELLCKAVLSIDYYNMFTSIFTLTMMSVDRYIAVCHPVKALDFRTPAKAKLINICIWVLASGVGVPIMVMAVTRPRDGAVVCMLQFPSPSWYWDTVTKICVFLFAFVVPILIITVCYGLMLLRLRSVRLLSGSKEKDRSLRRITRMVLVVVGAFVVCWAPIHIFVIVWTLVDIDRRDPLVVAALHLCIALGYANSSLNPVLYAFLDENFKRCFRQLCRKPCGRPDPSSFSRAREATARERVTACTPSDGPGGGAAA
# The depositor's hits bear a star; x = no result shown. Shown are actives, neighbours in structure and some others; about 4.1% of the full set was active somewhere.
SMILES,MC4R antagonist,MPTP inh,SMARCA2 act,MC4R barr agon,ATG4B inhibitor,MC4R barr ag,MOR-DOR barr ag
O=C1Nc2ccccc2Nc2ccc([N+](=O)[O-])cc21,21.6,-0.3,-3.0,-2.4,1.7,x,x
O=C(Cc1ccccc1)Nc1ccc2oc(=O)ccc2c1,-1.0,-0.8,2.8,-2.4,1.1,x,x
CC(C)(C)C1CCc2onc(C(=O)Nc3ccc4c(c3)OCO4)c2C1 (centres undefined),-2.6,0.7,0.1,11.6*,2.9,5.1,4.9
O=C(COc1ccc(Cl)cc1Cl)NC(=O)c1ccccc1,-8.2,0.2,1.0,10.4*,2.6,0.6,6.7
COc1cccc(CNCCO)c1OCc1ccccc1Cl,2.1,0.5,-4.3,-1.9,-2.9,x,x
Cc1ccc(NC(=O)[C@@H](Cc2ccccc2)NC(=O)[C@H]2O[C@@H](n3ccc(=O)[nH]c3=O)[C@H](O)[C@@H]2O)cc1C,x,x,2.4,x,x,x,x
Cc1cccc(COc2ccccc2C(=O)NC2CCC(O)CC2)c1 (centres undefined),8.6,-3.4,2.7,-2.1,-2.1,x,x
Cc1ccc(OCC(=O)Nc2sc3c(c2C#N)CCC3)cc1C,3.1,2.6,1.1,14.5*,-5.0,2.1,5.2
CC[C@@H](C)[C@H](CN[C@H](CNC)C(C)C)NC[C@@H](C)c1ccc(CC(C)C)cc1,-0.9,4.8,-0.8,45.2*,7.2,15.7*,7.7
CCOc1cc(NC(=O)c2ccco2)c(OCC)cc1NC(=O)c1cc(OC)c(OC)c(OC)c1,-0.4,1.6,0.7,12.8*,-12.6,4.1,52.7*
C=CCSc1nc2sc(-c3ccccc3)cc2c(=O)n1N,2.9,0.9,1.1,18.5*,4.0,21.1*,20.8*
COc1cccc(CNC(=O)[C@H]2CCCN2C(=O)[C@H]2CCCN2C(=O)c2cccc(OC)c2)c1,x,x,-2.9,x,x,x,x
O=S1(=O)c2ccc(N3CCN(Cc4ccccc4F)CC3)cc2Oc2ccccc2CN1Cc1cn(Cc2cccc(C(F)(F)F)c2)nn1,x,x,-2.6,x,x,x,x
CC1CCN(CCCCOc2ccc(Cl)cc2)CC1,0.1,-0.8,x,-0.6,-4.7,x,x
NC(=O)c1cc2cc(Cc3ccccc3Cl)ccc2oc1=O,-6.1,0.4,-0.9,10.8*,1.8,-1.5,5.6
CCOC(=O)c1c(C)[nH]c(C(=O)N/N=C/c2ccc(OC)c(OC)c2)c1C,-15.6,-2.7,0.2,-1.7,-12.7,x,x
O=S1(=O)CC2c3ccc(F)cc3CN2CN1C1CCCC1 (centres undefined),x,x,3.1,x,x,x,x
Cc1ccsc1-c1nc(-c2ccccc2)c(-c2ccccc2)[nH]1,-0.3,44.4,-0.9,10.3*,34.1,10.6*,5.2
Cc1occc1C(=O)Nc1nnc(-c2cccs2)s1,8.7,1.5,3.0,12.9*,-6.8,3.5,10.4
Cn1c(=O)c2[nH]c(CCCCc3nc4ccccc4[nH]3)nc2n(C)c1=O,3.6,-1.4,0.8,0.7,-5.9,x,x
COc1cccc(Cn2cc(COC(=O)N(C)Cc3ccccc3)nn2)c1,x,x,-1.6,x,x,x,x
CCCCCOC(=O)Nc1ccc(S(=O)(=O)Nc2cccc([N+](=O)[O-])c2)cc1,-3.1,9.9,-1.6,13.6*,-2.5,9.7*,7.5
COC(=O)c1cccc(Cn2ccc3ccc(-c4ccc5ccn(C(=O)c6ccccc6OC)c5c4)cc32)c1,x,x,-0.3,x,x,x,x
Nc1ccc(Br)cc1Br,4.8,-0.6,-2.7,-1.4,17.2,x,x
COC(=O)[C@]12C[C@H](CC(=O)N3CCOCC3)C(=O)N(Cc3cccc4ccccc34)C1=C[C@H](C1CCCC1)O[C@@H]2C,x,x,-1.6,x,x,x,x
SMILES,MC4R antagonist,MPTP inh,SMARCA2 act,MC4R barr agon,ATG4B inhibitor,MC4R barr ag,MOR-DOR barr ag
COc1ccc(-c2nnn(CC(=O)N(Cc3ccc(F)cc3)C(C(=O)NC3CCCC3)c3ccc(F)cc3)n2)cc1 (centres undefined),0.3,0.2,-0.9,9.7*,5.5,-0.2,2.7
S=C(Nc1cccc(Cl)c1)N1CCN(c2ccccn2)CC1,1.1,0.5,-1.4,-1.0,-4.7,x,x
O=C(Nc1ccc2c(c1)CCC2)c1cc2ccccc2o1,1.0,-1.4,-2.3,2.0,3.4,x,x
CS(=O)(=O)N1CCC(C(=O)NCC2COc3ccccc3O2)CC1 (centres undefined),x,x,-1.2,x,x,x,x
COc1cc(NC(=O)c2ccc(-c3ccc(F)c(F)c3)c3ccoc23)cc(OC)c1OC,7.2,1.1,-2.7,13.7*,x,4.7,4.8
Cc1ccc(C(=O)NCCc2cc3ccc(C)c(C)c3[nH]c2=O)cc1[N+](=O)[O-],7.1,1.4,-1.9,9.6*,-1.8,0.7,2.8
C=CCNC(=S)NNc1nc2c(c(=O)[nH]1)C1(CCCCC1)Cc1ccccc1-2,6.3,36.3,1.1,14.8*,-2.3,-2.6,6.5
CCCC[C@H](CCCc1ccc(F)cc1)CCC(=O)N(c1ccccc1)c1ccccc1,x,x,0.5,x,x,x,x
COc1ccc2oc(C(=O)Nc3ccc(C)cn3)c(C)c2c1,-4.4,1.5,2.7,12.7*,9.5,5.5,5.4
O=C(Nc1ccc(F)cc1F)c1csc(-c2cccs2)n1,-2.4,2.2,6.7,14.6*,-2.6,0.0,3.6
O=c1[nH]c(SCc2ccc(F)cc2Cl)nc2ccccc12,-7.2,1.4,-2.4,10.0*,23.4,2.1,6.1
Cc1ccc(S(=O)(=O)N2[C@H](c3ccc(Cl)cc3)CC(=O)[C@@H]3CN(S(=O)(=O)c4ccccc4C)[C@H](c4ccc(Cl)cc4)C[C@@H]32)cc1,x,20.5,-1.8,x,x,x,x
Cc1occc1-c1nnc(SCC(=O)Nc2nc(-c3ccccc3)cs2)o1,-3.0,1.5,-3.2,24.1*,1.5,1.9,5.0
CCOC(=O)C1=CCN(S(=O)(=O)c2ccc(Br)cc2)C1c1cccc(Cl)c1 (centres undefined),x,x,1.4,x,x,x,x
COc1ccc(N=C2C(=Nc3ccc(OC)cc3)N(c3ccc(OC)cc3)C(=S)N2C(=O)c2ccc(OC)cc2)cc1,-5.6,3.2,1.2,1.0,1.1,x,x
COC(=O)[C@]12C[C@H](CC(=O)NCCCCc3ccccc3)C(=O)N(Cc3ccc(Cl)cc3Cl)C1=C[C@H](COCc1ccccc1)O[C@@H]2C,x,x,-2.7,x,x,x,x
COc1cc(NC(=O)c2cc3c(=O)n(C)c4ccccc4c3n2C)cc(OC)c1OC,2.8,1.2,-1.3,30.7*,-0.2,0.7,7.0
COc1ccc(C2=[N+]([O-])C(C)(C)C(c3ccccc3)=N2)cc1,-7.7,-0.7,5.1,-4.2,-12.8,x,x
CCOc1cc(/C=C2\N=C(SC)SC2=O)cc([N+](=O)[O-])c1OC(C)=O,13.5,22.6,x,0.4,30.9,x,x
Cc1ccccc1C(=O)n1ccc2ccc(-c3ccc4ccn(Cc5ccc(C#N)cc5)c4c3)cc21,x,x,-2.2,x,x,x,x
